The record followed here is ChEMBL document CHEMBL5380865, “Linearization of the Brevicidine and Laterocidine Lipopeptides Yields Analogues That Retain Full Antibacterial Activity” (J Med Chem, 2023).

Converted amounts (≈) assume the structure as drawn. Where a SMILES comes first, the peptide text is derived from it. Bridges are numbered along the chain shown (N, C = ends). [ ]: non-standard residue; d: D form. The star is where a group is joined. ξ: configuration not given here. Octanoyl(7-Me) = CC(C)CCCCCC(=O)*; Hexanoyl(4ξ-Me) = CCC(C)CCC(=O)*; dOrn = NCCC[C@@H](N)C(=O)O; Orn = NCCC[C@H](N)C(=O)O; Dap = NC[C@H](N)C(=O)O; Alloc = C=CCOC(=O)*; OAll = C=CCO*

As a reminder, the MIC is the lowest concentration that inhibits growth of the organism.

Test system in the first series: not listed separately
The series is described as follows: Hemolytic activity in sheep red blood cell assessed as hemolysis at 1 to 128 ug/ml incubated for 1 hrs relative to control. Type of series: toxicity, cell-based, Ovis aries, Erythrocyte. To be noted: sheep red blood cells (erythrocytes), at 1 to 128 µg/mL, dose 1-128 µg/ml, read-out: Activity. The gist of the method: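 Defibrinated sheep erythrocytes washed five times in PBS with 0.002% Tween20 and normalized so the Triton control reads 2.5–3.0 at 415 nm. Mixed 1:1 with compound serial dilutions (128–1 μg/mL) and incubated 1 h at 37 °C, 500 rpm. Supernatant A415 is background-corrected with buffer and expressed as percent of 0.1% Triton X-100 (final). Run in triplicate.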
As to `CCC(C)CCC(=O)N[C@H](CC(N)=O)C(=O)N[C@H](Cc1ccc(O)cc1)C(=O)N[C@H](Cc1c[nH]c2ccccc12)C(=O)N[C@H](CCCN)C(=O)N[C@@H](CCCN)C(=O)NCC(=O)N[C@H](CCCN)C(=O)N[C@@H](Cc1c[nH]c2ccccc12)C(N)=O` (stereo not given in full) ({Hexanoyl(4ξ-Me)}-[dN][dY][dW][dOrn][Orn]G[dOrn]W-NH2), the hemolysis at 1 h was less than 0.1%.
On to `CC[C@H](C)[C@H](NC(=O)[C@H](Cc1ccccc1)NC(=O)[C@H](Cc1c[nH]c2ccccc12)NC(=O)[C@@H](CCCN)NC(=O)CNC(=O)[C@H](CCCN)NC(=O)[C@@H](CCCN)NC(=O)[C@@H](Cc1c[nH]c2ccccc12)NC(=O)[C@@H](Cc1ccc(O)cc1)NC(=O)[C@@H](CO)NC(=O)CCCCCC(C)C)C(=O)N[C@@H](CC(N)=O)C(=O)NCC(=O)NCC(N)=O` ({Octanoyl(7-Me)}-[dS][dY][dW][dOrn][Orn]G[dOrn]WFINGG-NH2), for which the hemolysis at 1 h stood at 0.6%.
`C=CCOC(=O)CC[C@H](NC(=O)[C@H](Cc1c[nH]c2ccccc12)NC(=O)[C@@H](CCCN)NC(=O)CNC(=O)[C@H](CCCN)NC(=O)[C@@H](CCCN)NC(=O)[C@@H](Cc1c[nH]c2ccccc12)NC(=O)[C@@H](Cc1ccc(O)cc1)NC(=O)[C@@H](CO)NC(=O)CCCCCC(C)C)C(=O)N[C@H](C(=O)N[C@@H](CC(N)=O)C(=O)NCC(=O)NCC(N)=O)[C@@H](C)CC` ({Octanoyl(7-Me)}-[dS][dY][dW][dOrn][Orn]G[dOrn]WE(OAll)INGG-NH2): the hemolysis at 1 h is less than 0.1%.
For the compound `CC[C@H](C)[C@H](NC(=O)[C@H](CC(N)=O)NC(=O)[C@H](Cc1c[nH]c2ccccc12)NC(=O)[C@@H](CCCN)NC(=O)CNC(=O)[C@H](CCCN)NC(=O)[C@@H](CCCN)NC(=O)[C@@H](Cc1c[nH]c2ccccc12)NC(=O)[C@@H](Cc1ccc(O)cc1)NC(=O)[C@@H](CO)NC(=O)CCCCCC(C)C)C(=O)N[C@@H](CC(N)=O)C(=O)NCC(=O)NCC(N)=O` ({Octanoyl(7-Me)}-[dS][dY][dW][dOrn][Orn]G[dOrn]WNINGG-NH2), the hemolysis at 1 h was less than 0.1%.
With `CC[C@H](C)[C@H](NC(=O)[C@H](CC(C)C)NC(=O)[C@H](Cc1c[nH]c2ccccc12)NC(=O)[C@@H](CCCN)NC(=O)CNC(=O)[C@H](CCCN)NC(=O)[C@@H](CCCN)NC(=O)[C@@H](Cc1c[nH]c2ccccc12)NC(=O)[C@@H](Cc1ccc(O)cc1)NC(=O)[C@@H](CO)NC(=O)CCCCCC(C)C)C(=O)N[C@@H](CC(N)=O)C(=O)NCC(=O)NCC(N)=O` ({Octanoyl(7-Me)}-[dS][dY][dW][dOrn][Orn]G[dOrn]WLINGG-NH2), the hemolysis at 1 h was less than 0.1%.
Regarding `CCC(C)CCC(=O)N[C@H](CC(N)=O)C(=O)N[C@H](Cc1ccc(O)cc1)C(=O)N[C@H](Cc1c[nH]c2ccccc12)C(=O)N[C@H](CCCN)C(=O)N[C@@H](CCCN)C(=O)NCC(=O)N[C@H](CCCN)C(=O)N[C@@H](Cc1c[nH]c2ccccc12)C(=O)N[C@H](C(=O)N[C@H](C(=O)NCC(=O)N[C@@H](CO)C(=O)O)[C@@H](C)CC)[C@@H](C)O` (stereo not given in full) ({Hexanoyl(4ξ-Me)}-[dN][dY][dW][dOrn][Orn]G[dOrn]WTIGS-OH), the hemolysis at 1 h is less than 0.1%.
On the same count and under the same terms, next, `CCC(C)CCC(=O)N[C@H](CC(N)=O)C(=O)N[C@H](Cc1ccc(O)cc1)C(=O)N[C@H](Cc1c[nH]c2ccccc12)C(=O)N[C@H](CCCN)C(=O)N[C@@H](CCCN)C(=O)NCC(=O)N[C@H](CCCN)C(=O)N[C@@H](Cc1c[nH]c2ccccc12)C(=O)N[C@H](C(=O)N[C@H](C(=O)NCC(=O)N[C@@H](CO)C(N)=O)[C@@H](C)CC)[C@@H](C)O` (stereo not given in full) ({Hexanoyl(4ξ-Me)}-[dN][dY][dW][dOrn][Orn]G[dOrn]WTIGS-NH2): less than 0.1%; `CC[C@H](C)[C@H](NC(=O)[C@@H](NC(=O)[C@H](Cc1c[nH]c2ccccc12)NC(=O)[C@@H](CCCN)NC(=O)CNC(=O)[C@H](CCCN)NC(=O)[C@@H](CCCN)NC(=O)[C@@H](Cc1c[nH]c2ccccc12)NC(=O)[C@@H](Cc1ccc(O)cc1)NC(=O)[C@@H](CO)NC(=O)CCCCCC(C)C)[C@@H](C)O)C(=O)N[C@@H](CC(N)=O)C(=O)NCC(=O)NCC(N)=O` ({Octanoyl(7-Me)}-[dS][dY][dW][dOrn][Orn]G[dOrn]WTINGG-NH2): less than 0.1%.
For `CC[C@H](C)[C@H](NC(=O)[C@@H](NC(=O)[C@H](Cc1c[nH]c2ccccc12)NC(=O)[C@@H](CCCN)NC(=O)CNC(=O)[C@H](CCCN)NC(=O)[C@@H](CCCN)NC(=O)[C@@H](Cc1c[nH]c2ccccc12)NC(=O)[C@@H](Cc1ccc(O)cc1)NC(=O)[C@@H](CO)NC(=O)CCCCCC(C)C)[C@@H](C)O)C(=O)N[C@@H](CC(N)=O)C(=O)NCC(=O)NCC(=O)O` ({Octanoyl(7-Me)}-[dS][dY][dW][dOrn][Orn]G[dOrn]WTINGG-OH), the hemolysis at 1 h is less than 0.1%.
Still for that read-out and setting: under `CC[C@H](C)[C@H](NC(=O)[C@@H](NC(=O)[C@H](Cc1c[nH]c2ccccc12)NC(=O)[C@@H](CCCN)NC(=O)CNC(=O)[C@H](CCCN)NC(=O)[C@@H](CCCN)NC(=O)[C@@H](Cc1c[nH]c2ccccc12)NC(=O)[C@@H](Cc1ccc(O)cc1)NC(=O)[C@@H](CO)NC(=O)CCCCCC(C)C)[C@@H](C)O)C(=O)N[C@@H](CC(N)=O)C(=O)NCC(N)=O` ({Octanoyl(7-Me)}-[dS][dY][dW][dOrn][Orn]G[dOrn]WTING-NH2) stands less than 0.1%.
Consider `C=CCOC(=O)NC[C@H](NC(=O)[C@H](Cc1c[nH]c2ccccc12)NC(=O)[C@@H](CCCN)NC(=O)CNC(=O)[C@H](CCCN)NC(=O)[C@@H](CCCN)NC(=O)[C@@H](Cc1c[nH]c2ccccc12)NC(=O)[C@@H](Cc1ccc(O)cc1)NC(=O)[C@@H](CO)NC(=O)CCCCCC(C)C)C(=O)N[C@H](C(=O)N[C@@H](CC(N)=O)C(=O)NCC(=O)NCC(N)=O)[C@@H](C)CC` ({Octanoyl(7-Me)}-[dS][dY][dW][dOrn][Orn]G[dOrn]W[Dap](Alloc)INGG-NH2), for which the hemolysis at 1 h is less than 0.1%.
`C=CCOC(=O)NC[C@H](NC(=O)[C@H](Cc1c[nH]c2ccccc12)NC(=O)[C@@H](CCCN)NC(=O)CNC(=O)[C@H](CCCN)NC(=O)[C@@H](CCCN)NC(=O)[C@@H](Cc1c[nH]c2ccccc12)NC(=O)[C@@H](Cc1ccc(O)cc1)NC(=O)[C@@H](CC(N)=O)NC(=O)CCC(C)CC)C(=O)N[C@H](C(=O)NCC(N)=O)[C@@H](C)CC` (stereo not given in full) ({Hexanoyl(4ξ-Me)}-[dN][dY][dW][dOrn][Orn]G[dOrn]W[Dap](Alloc)IG-NH2): the hemolysis at 1 h was less than 0.1%.
Turning to `CC[C@H](C)[C@H](NC(=O)[C@H](CO)NC(=O)[C@H](Cc1c[nH]c2ccccc12)NC(=O)[C@@H](CCCN)NC(=O)CNC(=O)[C@H](CCCN)NC(=O)[C@@H](CCCN)NC(=O)[C@@H](Cc1c[nH]c2ccccc12)NC(=O)[C@@H](Cc1ccc(O)cc1)NC(=O)[C@@H](CO)NC(=O)CCCCCC(C)C)C(=O)N[C@@H](CC(N)=O)C(=O)NCC(=O)NCC(N)=O` ({Octanoyl(7-Me)}-[dS][dY][dW][dOrn][Orn]G[dOrn]WSINGG-NH2), the hemolysis at 1 h is less than 0.1%.
Consider `CCC(C)CCC(=O)N[C@H](CC(N)=O)C(=O)N[C@H](Cc1ccc(O)cc1)C(=O)N[C@H](Cc1c[nH]c2ccccc12)C(=O)N[C@H](CCCN)C(=O)N[C@@H](CCCN)C(=O)NCC(=O)N[C@H](CCCN)C(=O)N[C@@H](Cc1c[nH]c2ccccc12)C(=O)N[C@@H]1C(=O)N[C@@H]([C@@H](C)CC)C(=O)NCC(=O)N[C@@H](CO)C(=O)O[C@@H]1C` (stereo not given in full) ({Hexanoyl(4ξ-Me)}-[dN][dY][dW][dOrn][Orn]G[dOrn]WTIGS; ester 9-C), for which the hemolysis at 1 h was less than 0.1%.
Take `CCC(C)CCC(=O)N[C@H](CC(N)=O)C(=O)N[C@H](Cc1ccc(O)cc1)C(=O)N[C@H](Cc1c[nH]c2ccccc12)C(=O)N[C@H](CCCN)C(=O)N[C@@H](CCCN)C(=O)NCC(=O)N[C@H](CCCN)C(=O)N[C@@H](Cc1c[nH]c2ccccc12)C(=O)N[C@H](C(N)=O)[C@@H](C)O` (stereo not given in full) ({Hexanoyl(4ξ-Me)}-[dN][dY][dW][dOrn][Orn]G[dOrn]WT-NH2): the hemolysis at 1 h was less than 0.1%.
The same measure, in the same setting: next, `CC(C)CCCCCC(=O)N[C@H](CO)C(=O)N[C@H](Cc1ccc(O)cc1)C(=O)N[C@H](Cc1c[nH]c2ccccc12)C(=O)N[C@H](CCCN)C(=O)N[C@@H](CCCN)C(=O)NCC(=O)N[C@H](CCCN)C(=O)N[C@@H](Cc1c[nH]c2ccccc12)C(=O)N[C@H](C(N)=O)[C@@H](C)O` ({Octanoyl(7-Me)}-[dS][dY][dW][dOrn][Orn]G[dOrn]WT-NH2): less than 0.1%; `CCC(C)CCC(=O)N[C@H](CC(N)=O)C(=O)N[C@H](Cc1ccc(O)cc1)C(=O)N[C@H](Cc1c[nH]c2ccccc12)C(=O)N[C@H](CCCN)C(=O)N[C@@H](CCCN)C(=O)NCC(=O)N[C@H](CCCN)C(=O)N[C@@H](Cc1c[nH]c2ccccc12)C(=O)N[C@H](C(=O)N[C@H](C(N)=O)[C@@H](C)CC)[C@@H](C)O` (stereo not given in full) ({Hexanoyl(4ξ-Me)}-[dN][dY][dW][dOrn][Orn]G[dOrn]WTI-NH2): less than 0.1%; `CC(C)CCCCCC(=O)N[C@H](CO)C(=O)N[C@H](Cc1ccc(O)cc1)C(=O)N[C@H](Cc1c[nH]c2ccccc12)C(=O)N[C@H](CCCN)C(=O)N[C@@H](CCCN)C(=O)NCC(=O)N[C@H](CCCN)C(=O)N[C@@H](Cc1c[nH]c2ccccc12)C(N)=O` ({Octanoyl(7-Me)}-[dS][dY][dW][dOrn][Orn]G[dOrn]W-NH2): less than 0.1%.

The subject of a further series is Escherichia coli. In words: Antibacterial activity Escherichia coli ATCC 25922 assessed as inhibition of visible bacterial growth incubated for 18 hrs by microbroth dilution assay.
Conditions: not given
The series is classed as functional. The gist of the method:
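CLSI broth microdilution. Strains streaked from glycerol stocks onto blood agar (16 h, 37 °C); single colonies grown in TSB at 37 °C, 220 rpm, to OD600 about 0.5. Diluted in MHB to 2 × 10^5 CFU/mL and mixed 1:1 with compounds serially diluted in MHB from DMSO stocks (colistin from water stocks), polypropylene plates. Sealed, 18 h at 37 °C, 600 rpm. MIC taken as lowest concentration preventing visible growth, three technical replicates.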
For the compound `CC[C@H](C)[C@H](NC(=O)[C@@H](NC(=O)[C@H](Cc1c[nH]c2ccccc12)NC(=O)[C@@H](CCCN)NC(=O)[C@H](C)NC(=O)[C@H](CCCN)NC(=O)[C@@H](CCCN)NC(=O)[C@@H](Cc1c[nH]c2ccccc12)NC(=O)[C@@H](Cc1ccc(O)cc1)NC(=O)[C@@H](CO)NC(=O)CCCCCC(C)C)[C@@H](C)O)C(=O)N[C@@H](CC(N)=O)C(=O)NCC(=O)NCC(N)=O` ({Octanoyl(7-Me)}-[dS][dY][dW][dOrn][Orn]A[dOrn]WTINGG-NH2), the MIC stood at 4 µg/mL (≈ 2.45 µM).
`CC(C)CCCCCC(=O)N[C@H](CO)C(=O)N[C@H](Cc1ccc(O)cc1)C(=O)N[C@H](Cc1c[nH]c2ccccc12)C(=O)N[C@H](CCCN)C(=O)N[C@@H](CCCN)C(=O)NCC(=O)N[C@H](CCCN)C(=O)N[C@@H](Cc1c[nH]c2ccccc12)C(=O)N[C@H](C(N)=O)[C@@H](C)O` ({Octanoyl(7-Me)}-[dS][dY][dW][dOrn][Orn]G[dOrn]WT-NH2): the MIC is greater than 32 µg/mL.
